The text below walks through data of paper PMC3048909 (Journal of medicinal chemistry, 2011).

One may read the IC50 as the concentration at which inhibition is half-maximal.

Each structure is given as a SMILES string. Where two headings read alike, the source gives them in different places.

The subject of test [1] is nicotine-induced antinociception (tail-flick). Particulars: mice, antagonism of acute nicotine; parentheses: confidence limits; cited from earlier work.
The test system of test [2] is nicotine-induced antinociception (hot-plate). The settings on record: mice, antagonism of acute nicotine; parentheses: confidence limits; cited from earlier work.
Test [3] deals with nicotine-induced locomotor depression. Particulars: mice, antagonism of acute nicotine; parentheses: confidence limits; cited from earlier work.
The test system of test [4] is nicotine-induced hypothermia. The settings on record: mice, antagonism of acute nicotine; parentheses: confidence limits; cited from earlier work.
Test [5] concerns the target T1, human DAT (Homo sapiens, UniProt Q01959). The settings on record: HEK-293 cells, mean ± standard error; cited from earlier work.
The target in test [6] is α1*-nAChR (muscle-type α1β1γδ-nAChR) (Homo sapiens, UniProt P02708+P07510+P11230+Q07001). Briefly: 86Rb+ efflux assay of nAChR function. It is filed as cell-based.
The subject of test [7] is nicotine-induced antinociception (tail-flick). Briefly: Blockade of nicotine-induced antinociception, tail-flick test. It is filed as in vivo, mice. Particulars: for ED50: Mus musculus, read-out: AD50 Tail-flick; for AD50 Tail-flick: mice, antagonism of acute nicotine, parentheses: confidence limits; for More potent in the tail-flick test: relative to (S,S)-4a. The gist of the method:
(§1)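 Male ICR mice (20–25 g) were given the test compound to block the acute effects of nicotine. Dose-response curves used at least four doses of test compound, with at least eight mice per dose group. Results are AD50 (mg/kg) with confidence limits, or % effect at the highest dose tested.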
(Hot-plate and tail-flick tests time the reaction to a heat stimulus.)

Test [8] concerns nicotine-induced antinociception (hot-plate). Briefly: Blockade of nicotine-induced antinociception, hot-plate test. The format is in vivo, mice. The settings on record: for ED50: Mus musculus, read-out: AD50 Hot-plate. The gist of the method:
as §1

Test [9] has as its system nicotine-induced locomotor depression. Description: Blockade of nicotine-induced locomotor depression. The format is in vivo, mice. The settings on record: for ED50: Mus musculus, read-out: AD50 Locomotion; for AD50 Locomotion: mice, antagonism of acute nicotine, parentheses: confidence limits. The gist of the method:
as §1

Test [10] deals with nicotine-induced hypothermia. Briefly: Blockade of nicotine-induced hypothermia. The format is in vivo, mice. The settings on record: for ED50: Mus musculus, read-out: AD50 Hypothermia. The gist of the method: as §1
The target of test [11] is α4β2-nAChR (Homo sapiens, UniProt P17787+P43681). Description: 86Rb+ efflux assay of nAChR function. It is filed as cell-based.
For test [12], the system named is nicotine-induced CPP. The settings on record: mice, blockade of nicotine-induced CPP; cited from earlier work.
In test [13] the target is T1, human DAT. Briefly: [3H]DA uptake inhibition, HEK-293 cells expressing human DAT. It is filed as cell-based. Particulars: for Increase in potency for inhibition of DA uptake: relative to (S,S)-5a.
Test [14] has as its target human NET (Homo sapiens, UniProt P23975). Briefly: [3H]NE uptake inhibition, HEK-293 cells expressing human NET. The format is cell-based.
The target of test [15] is human SERT (Homo sapiens, UniProt P31645). Description: [3H]5HT uptake inhibition, HEK-293 cells expressing human SERT. The format is cell-based. Particulars: relative to (S,S)-5a.
Test [16] addresses α3β4*-nAChR (Homo sapiens, UniProt P30926+P32297). Description: 86Rb+ efflux assay of nAChR function. It is filed as cell-based.
The target in test [17] is α4β4-nAChR (Homo sapiens, UniProt P30926+P43681). Description: 86Rb+ efflux assay of nAChR function. The format is cell-based.
Test [18] relates to nicotine-induced CPP. Description: Blockade of nicotine-induced conditioned place preference. It is filed as in vivo, mice. The settings on record: for AD50 CPP: mice, blockade of nicotine-induced CPP.
The mark [19] stands for this setting: mice, antagonism of acute nicotine, parentheses: confidence limits.

α3β4*-nAChR, sequence (P32297 32-505): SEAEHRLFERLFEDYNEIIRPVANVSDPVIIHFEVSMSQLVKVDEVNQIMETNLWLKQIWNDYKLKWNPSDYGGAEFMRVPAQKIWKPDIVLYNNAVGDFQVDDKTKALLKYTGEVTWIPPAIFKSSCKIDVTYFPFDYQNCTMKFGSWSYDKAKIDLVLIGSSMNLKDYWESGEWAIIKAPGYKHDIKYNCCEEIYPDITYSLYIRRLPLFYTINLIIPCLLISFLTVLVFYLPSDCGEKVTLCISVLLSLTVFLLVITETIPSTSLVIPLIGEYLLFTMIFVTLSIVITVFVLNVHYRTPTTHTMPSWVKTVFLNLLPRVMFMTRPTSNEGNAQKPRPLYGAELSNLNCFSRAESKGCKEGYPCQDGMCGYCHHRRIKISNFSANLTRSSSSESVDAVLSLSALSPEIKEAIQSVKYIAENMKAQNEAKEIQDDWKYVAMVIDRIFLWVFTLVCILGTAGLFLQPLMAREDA
α3β4*-nAChR, sequence (P30926 22-498): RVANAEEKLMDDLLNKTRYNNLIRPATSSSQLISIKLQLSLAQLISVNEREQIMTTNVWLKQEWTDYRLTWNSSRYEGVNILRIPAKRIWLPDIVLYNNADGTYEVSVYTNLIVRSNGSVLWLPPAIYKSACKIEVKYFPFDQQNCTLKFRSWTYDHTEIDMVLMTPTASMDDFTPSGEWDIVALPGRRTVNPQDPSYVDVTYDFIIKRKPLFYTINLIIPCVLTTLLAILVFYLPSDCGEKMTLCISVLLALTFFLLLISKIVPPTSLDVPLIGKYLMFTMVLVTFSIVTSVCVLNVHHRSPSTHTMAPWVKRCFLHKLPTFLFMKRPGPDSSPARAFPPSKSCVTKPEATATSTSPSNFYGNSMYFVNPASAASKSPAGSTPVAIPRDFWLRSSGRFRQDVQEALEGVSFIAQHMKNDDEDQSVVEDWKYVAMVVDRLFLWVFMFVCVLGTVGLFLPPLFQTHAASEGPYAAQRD
T1 sequence (Q01959 whole entry): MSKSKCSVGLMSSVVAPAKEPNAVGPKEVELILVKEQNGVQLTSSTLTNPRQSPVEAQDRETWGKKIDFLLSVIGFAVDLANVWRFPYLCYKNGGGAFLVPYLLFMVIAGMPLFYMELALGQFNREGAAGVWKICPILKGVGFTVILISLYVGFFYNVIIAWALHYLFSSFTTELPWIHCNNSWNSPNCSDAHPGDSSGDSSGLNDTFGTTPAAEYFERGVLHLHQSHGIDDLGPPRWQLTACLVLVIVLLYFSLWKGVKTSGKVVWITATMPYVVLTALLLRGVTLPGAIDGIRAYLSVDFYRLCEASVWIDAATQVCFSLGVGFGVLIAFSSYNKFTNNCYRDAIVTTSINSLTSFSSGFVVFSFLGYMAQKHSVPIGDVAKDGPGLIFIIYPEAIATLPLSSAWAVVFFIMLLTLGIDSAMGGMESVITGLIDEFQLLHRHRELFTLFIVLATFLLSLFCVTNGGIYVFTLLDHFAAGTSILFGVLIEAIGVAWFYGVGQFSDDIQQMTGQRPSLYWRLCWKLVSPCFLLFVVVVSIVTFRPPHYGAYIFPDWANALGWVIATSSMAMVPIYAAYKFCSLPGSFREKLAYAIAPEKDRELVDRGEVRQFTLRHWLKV
α1*-nAChR (muscle-type α1β1γδ-nAChR), sequence (P02708 21-457): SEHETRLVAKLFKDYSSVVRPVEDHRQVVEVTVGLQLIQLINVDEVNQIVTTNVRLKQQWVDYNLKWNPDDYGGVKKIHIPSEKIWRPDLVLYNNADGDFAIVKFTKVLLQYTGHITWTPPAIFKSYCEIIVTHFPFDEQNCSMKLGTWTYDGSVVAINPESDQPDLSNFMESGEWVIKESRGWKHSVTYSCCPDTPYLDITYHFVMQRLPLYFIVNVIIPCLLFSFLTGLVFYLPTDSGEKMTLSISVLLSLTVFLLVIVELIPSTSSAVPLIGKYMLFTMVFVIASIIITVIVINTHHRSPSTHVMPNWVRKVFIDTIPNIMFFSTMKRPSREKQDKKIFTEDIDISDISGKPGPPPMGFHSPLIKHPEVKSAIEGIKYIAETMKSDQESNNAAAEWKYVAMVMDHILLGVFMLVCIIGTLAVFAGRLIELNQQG
α1*-nAChR (muscle-type α1β1γδ-nAChR), sequence (P11230 24-501): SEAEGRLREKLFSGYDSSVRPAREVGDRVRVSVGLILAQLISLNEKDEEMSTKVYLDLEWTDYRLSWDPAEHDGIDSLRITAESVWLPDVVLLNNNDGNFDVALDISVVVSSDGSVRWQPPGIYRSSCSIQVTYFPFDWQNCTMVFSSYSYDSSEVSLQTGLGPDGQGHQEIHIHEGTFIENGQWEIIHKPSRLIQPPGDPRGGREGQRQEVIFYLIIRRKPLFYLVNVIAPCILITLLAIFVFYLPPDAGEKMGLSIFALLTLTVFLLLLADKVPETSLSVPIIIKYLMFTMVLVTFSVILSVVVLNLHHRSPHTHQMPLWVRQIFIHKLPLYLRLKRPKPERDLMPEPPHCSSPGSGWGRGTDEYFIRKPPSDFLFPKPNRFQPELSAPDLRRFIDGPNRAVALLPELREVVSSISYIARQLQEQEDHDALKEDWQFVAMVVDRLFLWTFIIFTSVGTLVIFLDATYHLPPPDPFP
α1*-nAChR (muscle-type α1β1γδ-nAChR), sequence (P07510 23-517): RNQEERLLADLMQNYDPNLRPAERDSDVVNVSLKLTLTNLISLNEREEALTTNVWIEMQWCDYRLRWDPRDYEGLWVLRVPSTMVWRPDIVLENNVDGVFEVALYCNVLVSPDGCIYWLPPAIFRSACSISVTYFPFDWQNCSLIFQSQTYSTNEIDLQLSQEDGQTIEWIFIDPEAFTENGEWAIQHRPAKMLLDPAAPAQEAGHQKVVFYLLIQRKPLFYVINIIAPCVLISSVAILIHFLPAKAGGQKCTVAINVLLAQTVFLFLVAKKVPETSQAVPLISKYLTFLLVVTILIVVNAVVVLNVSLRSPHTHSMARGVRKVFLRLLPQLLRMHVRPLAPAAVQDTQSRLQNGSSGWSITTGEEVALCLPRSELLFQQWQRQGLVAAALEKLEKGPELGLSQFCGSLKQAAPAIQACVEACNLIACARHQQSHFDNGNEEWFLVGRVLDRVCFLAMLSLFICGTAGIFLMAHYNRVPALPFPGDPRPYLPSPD
α1*-nAChR (muscle-type α1β1γδ-nAChR), sequence (Q07001 22-517): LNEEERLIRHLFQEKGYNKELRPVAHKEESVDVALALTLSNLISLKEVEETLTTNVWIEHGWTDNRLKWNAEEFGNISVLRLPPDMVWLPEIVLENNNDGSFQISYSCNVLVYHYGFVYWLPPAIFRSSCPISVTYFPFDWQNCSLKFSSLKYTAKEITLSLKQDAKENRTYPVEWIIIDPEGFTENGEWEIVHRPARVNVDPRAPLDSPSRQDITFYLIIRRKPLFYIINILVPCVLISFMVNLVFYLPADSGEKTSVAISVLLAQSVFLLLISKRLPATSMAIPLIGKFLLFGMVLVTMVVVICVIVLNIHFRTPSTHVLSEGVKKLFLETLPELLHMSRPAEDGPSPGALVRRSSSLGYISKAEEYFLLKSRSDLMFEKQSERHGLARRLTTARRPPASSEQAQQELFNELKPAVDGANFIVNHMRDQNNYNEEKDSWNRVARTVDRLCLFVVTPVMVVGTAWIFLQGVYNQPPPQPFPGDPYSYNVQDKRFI
human NET, sequence (P23975 whole entry): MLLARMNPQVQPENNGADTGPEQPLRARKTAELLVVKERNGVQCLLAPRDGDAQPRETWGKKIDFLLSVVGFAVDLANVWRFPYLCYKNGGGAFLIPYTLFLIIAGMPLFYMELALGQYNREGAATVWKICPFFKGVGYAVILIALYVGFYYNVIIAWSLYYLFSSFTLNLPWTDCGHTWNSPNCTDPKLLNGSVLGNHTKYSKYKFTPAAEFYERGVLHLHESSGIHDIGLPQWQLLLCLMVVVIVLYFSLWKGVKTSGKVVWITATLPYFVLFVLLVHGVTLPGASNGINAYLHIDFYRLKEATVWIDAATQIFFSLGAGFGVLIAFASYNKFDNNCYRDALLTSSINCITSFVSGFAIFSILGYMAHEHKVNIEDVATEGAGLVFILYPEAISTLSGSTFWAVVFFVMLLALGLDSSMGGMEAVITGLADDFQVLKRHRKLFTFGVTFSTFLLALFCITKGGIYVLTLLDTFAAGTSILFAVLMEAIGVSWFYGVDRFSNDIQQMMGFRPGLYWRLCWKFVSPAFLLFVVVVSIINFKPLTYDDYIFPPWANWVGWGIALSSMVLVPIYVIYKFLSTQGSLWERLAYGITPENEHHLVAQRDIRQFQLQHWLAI
α4β4-nAChR, sequence (P43681 29-627 limits assumed): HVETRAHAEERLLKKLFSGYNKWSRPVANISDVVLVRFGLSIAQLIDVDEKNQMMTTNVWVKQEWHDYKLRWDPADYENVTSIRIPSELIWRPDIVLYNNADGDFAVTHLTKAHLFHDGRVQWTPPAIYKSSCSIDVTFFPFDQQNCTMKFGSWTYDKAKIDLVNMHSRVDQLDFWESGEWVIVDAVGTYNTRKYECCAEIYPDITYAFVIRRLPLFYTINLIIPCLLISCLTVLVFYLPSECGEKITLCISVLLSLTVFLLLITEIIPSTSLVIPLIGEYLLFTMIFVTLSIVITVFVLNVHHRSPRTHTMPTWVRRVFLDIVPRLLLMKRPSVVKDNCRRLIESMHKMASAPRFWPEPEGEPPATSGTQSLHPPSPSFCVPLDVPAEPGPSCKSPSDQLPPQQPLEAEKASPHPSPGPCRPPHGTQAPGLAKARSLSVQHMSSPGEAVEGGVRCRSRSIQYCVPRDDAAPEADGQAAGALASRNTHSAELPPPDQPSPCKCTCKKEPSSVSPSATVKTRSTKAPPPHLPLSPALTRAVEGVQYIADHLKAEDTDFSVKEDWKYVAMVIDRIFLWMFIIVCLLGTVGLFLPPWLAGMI
α4β4-nAChR, sequence (P30926 22-498): as the sequence (P30926 22-498) above

As to `C[C@H]1NC(C)(C)CO[C@]1(O)c1cccc(Cl)c1` [(R,R)-4a, (R,R)-2-(3'-chlorophenyl)-3,5,5-trimethylmorpholine-2-ol], in test [1], the “AD50 Tail-flick” value is 2.5 (1.2–3.6) mg/kg. Besides, the “AD50 Hot-plate” value in test [2] is 10.3 (5.7–17.1) mg/kg. Further, the “AD50 Locomotion” value in test [3] is listed as “IA (IA = AD50 > 20 mg/kg)”. Also, in [4], the “AD50 Hypothermia” value is “IA (IA = AD50 > 20 mg/kg)”. In addition, in test [5], the “Monoamine Uptake Inhibition IC50 [3H]DA” value is “inactive”.
For `C[C@H]1NC(C)(C)CO[C@@H]1c1cccc(Cl)c1` [(R,R)-5a, (R,R)-2-(3'-Chlorophenyl)-3,5,5-trimethylmorpholine], in test [6], the IC50 was 9.4 µM. The ED50 in test [7] was 1.26 mg/kg; in test [8] it was 3.9 mg/kg; in [9] it was > 20 mg/kg; in test [10], > 20 mg/kg.
For the compound `C[C@@H]1NC(C)(C)CO[C@@]1(O)c1cccc(Cl)c1` [(S,S)-4a, (S,S)-2-(3'-chlorophenyl)-3,5,5-trimethylmorpholine-2-ol], the “Potency as functional antagonist of α4β2-nAChR, higher than” value in test [11] (relative to (R,R)-4a) is ~ 10 fold. In addition, the “AD50 Tail-flick” value in [1] was 0.2 (0.06–0.7) mg/kg. In test [2], the “AD50 Hot-plate” value is reported as 1.0 (0.2–2.2) mg/kg. In addition, in test [3], the “AD50 Locomotion” value is on record as 0.9 (0.2–5.7) mg/kg. Moreover, in test [12], the “AD50 CPP” value was 0.1 mg/kg.
For the compound `C[C@@H]1NC(C)(C)CO[C@H]1c1cccc(Cl)c1` [(S,S)-5a, (S,S)-2-(3'-Chlorophenyl)-3,5,5-trimethylmorpholine], the ED50 is 0.036 mg/kg in [7], > 20 mg/kg in [8], > 20 mg/kg in test [9] and > 20 mg/kg in [10]. For the same compound, in test [7], the “AD50 Tail-flick” value was 0.036 (0.012–0.1) mg/kg. Besides, in [7], the “More potent in the tail-flick test” value was 5.5 times. In [8] (setting [19]), the “AD50 Hot-plate” value is “inactive”. The “AD50 Hypothermia” value in test [10] (setting [19]) is “inactive”.
Take `C[C@@H]1NC(C)(C)CO[C@H]1c1cccc(F)c1` [(S,S)-5b, (S,S)-2-(3’-Fluorophenyl)-3,5,5-trimethylmorpholine]: the IC50 in test [13] was determined as 0.061 ± 0.02 µM; in test [14], 0.032 ± 0.003 µM; in test [16], 5.6 µM; in test [11] it was 23 µM; in test [17] it was 55 µM; in test [6], 34 µM. For the same compound, the “More potent as DA uptake inhibitor” value in [13] (compared to (S,S)-4a) stood at 10 fold. Further, the “Increase in potency for inhibition of DA uptake” value in [13] came out at 3.7 fold. In addition, the “More potent as NE uptake inhibitor” value in test [14] (compared to (S,S)-4a) stood at 5.6 fold. The “Increase in potency for inhibition of NE uptake” value in test [14] (relative to (S,S)-5a) is recorded as 3.2 fold. Moreover, the “Decrease in potency for inhibition of 5HT uptake” value in test [15] is listed as 12 fold. The ED50 in test [7] was 0.02 mg/kg; in test [8], > 20 mg/kg; in [9], 4.7 mg/kg; in [10], > 20 mg/kg.
In the case of `C[C@@H]1NC(C)(C)CO[C@H]1c1cccc(Br)c1` [(S,S)-5c, (S,S)-2-(3'-Bromophenyl)-3,5,5-trimethylmorpholine], the IC50 in test [13] was determined as 0.044 ± 0.003 µM; in [14] it was 0.15 ± 0.02 µM; in test [16] it was 1.4 µM; in test [11], 12 µM; in test [17] it was 11 µM; in test [6] it was 7.3 µM. Moreover, in test [13], the “Increase in potency for inhibition of DA uptake” value is 5 fold. The “More potent at α3β4*-nAChR” value in test [16] (relative to (S,S)-5a) was ~ 2 fold. The figures for the ED50 in test [7], in test [8] and in test [10] were 0.006 mg/kg, > 20 mg/kg and > 20 mg/kg, respectively. Besides, the “More potent in the tail-flick test” value in [7] is ~ 33 times. Besides, the “AD50 Locomotion” value in test [9] is reported as 2.1 (0.9–4.8) mg/kg.
Take `C[C@H]1[C@H](c2cccc(Cl)c2)OCC(C)(C)N1C` [(S,S)-5d, (S,S)-2-(3'-Chlorophenyl)-3,4,5,5-tetramethylmorpholine]: the IC50 in test [13] was found to be 0.23 ± 0.06 µM; in [14] it was 0.17 ± 0.02 µM; in [16] it was 2.8 µM; in test [11] it was 16 µM; in test [17] it was 23 µM; in [6], 21 µM. Besides, the ED50 in test [7] was 0.13 mg/kg; in test [8], > 20 mg/kg; in test [9], 3.8 mg/kg; in test [10], > 20 mg/kg.
On to `CCN1[C@@H](C)[C@H](c2cccc(Cl)c2)OCC1(C)C` [(S,S)-5e, (S,S)-2-(3'-Chlorophenyl)-4-ethyl-3,5,5-trimethylmorpholine], for which the IC50 in test [13] was 0.044 ± 0.009 µM; in test [14], 0.024 ± 0.008 µM; in test [16], 0.79 µM; in test [11], 7.2 µM; in [17] it was 6.4 µM; in test [6] it was 14 µM. In addition, the ED50 in test [7] is 0.029 mg/kg; in test [8], > 20 mg/kg; in test [9] it was > 20 mg/kg; in [10] it was > 20 mg/kg. Also, the “AD50 CPP” value in test [18] is 0.025 mg/kg. In addition, the “More potent in blocking nicotine-induced CPP” value in test [18] (relative to (S,S)-4a) was determined as 4 fold.
`CCCN1[C@@H](C)[C@H](c2cccc(Cl)c2)OCC1(C)C` [(S,S)-5f, (S,S)-2-(3'-Chlorophenyl)-3,5,5-trimethyl-4-propylmorpholine]: the IC50 in test [13] worked out at 0.061 ± 0.02 µM; in test [14], 0.013 ± 0.0036 µM; in test [16], 0.98 µM; in test [11] it was 12 µM; in test [17], 5.8 µM; in [6] it was 5.5 µM. Also, the ED50 in test [7] was 0.056 mg/kg; in test [8] it was > 20 mg/kg; in test [9] it was > 20 mg/kg; in [10], > 20 mg/kg. Also, in [18], the “AD50 CPP” value amounted to 0.03 mg/kg.
Regarding `CC[C@@H]1NC(C)(C)CO[C@H]1c1cccc(Cl)c1` [(S,S)-5g, (S,S)-2-(3'-Chlorophenyl)-3-ethyl-5,5-dimethylmorpholine], the IC50 in test [13] is 0.023 ± 0.005 µM; in test [14], 0.019 ± 0.003 µM; in [16], 5.6 µM; in [11] it was 14 µM; in test [17], 15 µM; in test [6] it was 13 µM. For the same compound, the ED50 in test [7] was 0.018 mg/kg; in test [8], 9.6 mg/kg; in [9] it was 2.7 mg/kg; in [10], 2.5 mg/kg. In addition, the “AD50 Tail-flick” value in [7] is 0.018 (0.009–0.03) mg/kg.
As for `CCC[C@@H]1NC(C)(C)CO[C@H]1c1cccc(Cl)c1` [(S,S)-5h, (S,S)-2-(3'-Chlorophenyl)-5,5-dimethyl-3-propylmorpholine], the IC50 in test [13] turned out to be 0.006 ± 0.001 µM; in [14] it was 0.009 ± 0.002 µM; in [16], 3.1 µM; in [11], 9.5 µM; in test [17], 8 µM; in test [6] it was 5 µM. For the same compound, the ED50 in test [7] is 0.017 mg/kg; in test [8] it was > 20 mg/kg; in [9], 0.49 mg/kg; in [10], > 20 mg/kg. Besides, the “AD50 Tail-flick” value in test [7] is listed as 0.017 (0.002–0.15) mg/kg. Besides, in test [9], the “AD50 Locomotion” value is 0.49(0.3–6.6) mg/kg.
On to `CC(NC(C)(C)C)C(=O)c1cccc(Cl)c1` (stereo not drawn) [compound 2, bupropion], for which the “AD50 Hot-plate” value in [2] is given as 15 (6–19) mg/kg. Also, the “AD50 Locomotion” value in test [3] is recorded as 4.9 (0.9–46) mg/kg. For the same compound, in [4], the “AD50 Hypothermia” value is 9.2 (4–23) mg/kg. Moreover, the “AD50 CPP” value in test [12] is recorded as 0.35 mg/kg.
